Test results reported in ChEMBL document CHEMBL5154797 (Eur J Med Chem, 2022).

Columns and labels:
[1] = Cytotoxicity against golden hamster BSR cells assessed as reduction in cell viability incubated for 24 hrs by microplate luminometer method; type: toxicity, cell-based, Mesocricetus auratus; conditions: for CC50 at 24 h: BSR cells; for CC50: bsr, 24 h
Outline: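 BSR cells given serial dilutions from 200 μM, with medium in place of virus. After 24 h at 37 °C, viability was read by luminometer and CC50 calculated.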

SARS-CoV-2 = test: Antiviral activity against S-protein based pseudotyped SARS-CoV-2 infected in Huh7 cells measured after 24 hrs by bright-Glo luciferase assay; type: functional, organism-based; conditions: Severe acute respiratory syndrome coronavirus 2, Huh-7, 24 h
Outline: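 Serial dilutions from 200 μM were held with pseudotyped SARS-CoV-2 (1.3 × 10^4 TCID50) at 37 °C for 1 h, then mixed with Huh7 cells (2000 cells/well) and incubated 24 h. EC50 was calculated from bioluminescence intensity.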

[2] = Selectivity index, ratio of CC50 for cytotoxicity against golden hamster BSR cells to EC50 for antirabies activity against Rabies virus infected in golden hamster BSR cells; type: toxicity, cell-based; conditions: read-out: Selectivity Index
Lyssavirus rabies = test: Antirabies activity against rabies CVS infected in golden hamster BSR cells preincubated for 1 hr followed by mixing of cells measured after 24 hrs by inverted fluorescence microscope analysis; type: functional, organism-based
Huh-7 = test: Cytotoxicity against human HuH-7 cells assessed as reduction in cell viability incubated for 24 hrs by microplate reader assay; type: functional
[3] = Selectivity index, ratio of CC50 for cytotoxicity against human Huh7 cells to EC50 for antiviral activity against S-protein based pseudotyped SARS-CoV-2 infected in Huh7 cells; type: functional
[4] = Binding affinity to rabies recombinant GST-His-tagged G-glycoprotein protein (20 to 459 AA residues) expressed in Escherichia coli BL21 (DE3) cells assessed as Kd treated for 60 secs followed dissociation time of 120 secs by SPR analysis; design: species or system Lyssavirus rabies
Outline: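 Biacore SPR with PBS-P as sample and running buffer. Target protein was amine-coupled to a CM5 chip in sodium acetate pH 4.0. Compound dilution series flowed at 30 μL/min, with 60 s contact and 120 s dissociation. Reference flow cell and blank cycle responses were subtracted.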

Row | Compound | CC50 at 24 h [1] | EC50 (SARS-CoV-2) | selectivity ratio [2] | EC50 (Lyssavirus rabies) | CC50 (Huh-7) | Selectivity Index [3] | CC50 [1] | Kd [4]
1 | CC(C)/N=c1\cc2n(-c3ccc(Cl)cc3)c3ccccc3nc-2cc1Nc1ccc(F)cc1 | 281 µM | 14.5 µM | 61.7 | 4.56 µM | 40.6 µM | 2.8 | – | –
2 | COc1ccc(Nc2cc3nc4ccccc4n(-c4ccc(Cl)cc4)c-3cc2=N)c(OC)c1 | – | 16.1 µM | 1 | 35.4 µM | 16.6 µM | 1 | – | –
3 | COc1ccc(-n2c3c/c(=N\C4CC4)c(Nc4ccc(F)cc4)cc-3nc3ccccc32)cn1 | – | 33.1 µM | 8.1 | 13.2 µM | 88.9 µM | 2.7 | 107 µM | –
4 | CC(C)/N=c1\cc2n(-c3ccc(F)cc3)c3ccccc3nc-2cc1Nc1ccc(Cl)cc1 | 223 µM | 29.6 µM | 55.6 | 4.02 µM | 17 µM | 0.6 | – | –
5 | COc1ccc(Nc2cc3nc4ccccc4n(-c4ccc(Cl)cc4)c-3c/c2=N\C(C)C)cc1 | – | 16.6 µM | 19 | 6.86 µM | 88.9 µM | 5.4 | 130 µM | –
6 | CCC/N=c1\cc2n(-c3ccc(Cl)cc3)c3ccccc3nc-2cc1Nc1ccc(F)cc1 | – | 10.3 µM | 32.6 | 1.67 µM | 14.9 µM | 1.5 | 54.5 µM | –
7 | CCC/N=c1\cc2n(-c3ccc(Cl)cc3)c3ccccc3nc-2cc1Nc1ccc(Cl)cc1 | 323 µM | 39.3 µM | 13 | 24.9 µM | 107 µM | 2.7 | – | –
8 | CC(C)/N=c1\cc2n(-c3ccc(Cl)cc3)c3ccccc3nc-2cc1Nc1ccc(Cl)cc1 [CLOFAZIMINE] | 323 µM | 10 µM | – | 2.28 µM | 44.7 µM | – | – | 0.28 µM
9 | CC(C)/N=c1\cc2n(-c3ccc(Cl)cc3)c3ccccc3nc-2cc1NCc1ccc(Cl)cc1 | – | 12.4 µM | 123 | 0.76 µM | 16.1 µM | 1.3 | 93.1 µM | –
10 | Fc1ccc(Nc2cc3nc4ccccc4n(-c4ccc(Cl)cc4)c-3c/c2=N\C2CC2)cc1 | – | 13.5 µM | 47.1 | 6.86 µM | 16.7 µM | 1.2 | – | –
11 | COc1ccc(Nc2cc3nc4ccccc4n(-c4ccc(Cl)cc4)c-3cc2=N)cc1 | – | 154 µM | 1 | 106 µM | > 267 µM | >1.7 | – | –
12 | COc1ccc(Nc2cc3nc4ccccc4n(-c4ccc(OC)nc4)c-3c/c2=N\C(C)C)cc1 | 323 µM | < 10 µM | 24.5 | 13.2 µM | 17.1 µM | >1.7 | – | –
13 | COc1ccc(Nc2cc3nc4ccccc4n(-c4ccccc4)c-3c/c2=N\C(C)C)cn1 | – | 13.5 µM | 21.2 | 5.03 µM | 22.7 µM | 1.7 | 107 µM | –
14 | CC(C)/N=c1\cc2n(-c3ccc(F)cc3)c3ccccc3nc-2cc1Nc1ccc(F)cc1 | 314 µM | 81.1 µM | 134 | 2.29 µM | 267 µM | 3.3 | – | –
15 | CCC/N=c1\cc2n(-c3ccc(OC)nc3)c3ccccc3nc-2cc1Nc1ccc(F)cc1 | – | < 10 µM | 76.4 | 1.4 µM | < 10 µM | – | 107 µM | –
16 | N=c1cc2n(-c3ccccc3)c3ccccc3nc-2cc1NCc1ccccc1 | 35.4 µM | – | 1 | 35.4 µM | – | – | – | –
